Source: PubChem (several laboratories)
In the library only some 2% were active in any assay of this set; here they are far more common.
MLLE-PAM2 inh = inhibitors of microRNA-mediated deadenylation, human PABP1 MLLE binding. P11940. GST-MLLE / FITC-PAM2 fluorescence polarization. inhibition, % at 20 µM. 360,000 tested, 0.36% active. AID 588489; in the data active = inhibition above about 35%, passing the limit was not always enough;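 note: plate controls were DMSO wells with GST-MLLE for no effect and wells lacking GST-MLLE protein for full effect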
Target sequence (P11940 whole entry, looked up): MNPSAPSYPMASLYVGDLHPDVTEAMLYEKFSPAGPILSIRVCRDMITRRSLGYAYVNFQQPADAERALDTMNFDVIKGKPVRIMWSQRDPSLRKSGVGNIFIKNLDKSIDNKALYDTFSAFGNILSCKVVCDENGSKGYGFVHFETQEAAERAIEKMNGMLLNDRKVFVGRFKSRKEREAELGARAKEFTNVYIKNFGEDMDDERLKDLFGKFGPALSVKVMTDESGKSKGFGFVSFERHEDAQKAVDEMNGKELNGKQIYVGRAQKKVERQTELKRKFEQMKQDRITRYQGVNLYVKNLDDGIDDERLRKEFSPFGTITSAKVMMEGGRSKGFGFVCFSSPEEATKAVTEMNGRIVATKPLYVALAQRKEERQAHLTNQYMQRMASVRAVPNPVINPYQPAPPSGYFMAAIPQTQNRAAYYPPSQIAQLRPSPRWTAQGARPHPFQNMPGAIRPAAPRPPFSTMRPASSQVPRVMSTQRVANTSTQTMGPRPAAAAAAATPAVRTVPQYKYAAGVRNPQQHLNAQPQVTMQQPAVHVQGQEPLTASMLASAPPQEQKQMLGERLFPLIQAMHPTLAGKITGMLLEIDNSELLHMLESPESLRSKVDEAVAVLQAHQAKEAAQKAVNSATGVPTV
HCV NS3 hel inh = inhibitors of Hepatitis C virus NS3 helicase; 290,000 tested, 0.56% active; NS3 helicase DNA unwinding, Cy5 molecular beacon fluorescence; AID 1800; inhibition, % at 10.9 µM;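 active = inhibition above the mean of all tested compounds plus 3 SD, set per campaign, cut at about 35% in these data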;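 note: 0% = DMSO wells and 100% = thioflavine S control wells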
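test system = hepatitis C virus NS3 helicase domain fragment enzyme | reagent = annealed dual-labelled DNA beacon duplex, ATP-started | times = 1 h at 25 °C | detection = Cy5 fluorescence, 0 and 60 min reads | read-out basis = percent inhibition from t60/t0 fluorescence ratio | control set = DMSO and thioflavine S | replication = one well per compound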
DNA FID counter = displaces DNA intercalator in HCV helicase counter-screen. 290,000 tested, 0.17% active. DNA fluorescent intercalator displacement, fluorescence. inhibition, % at 7.9 µM; in the data active = inhibition above about 37%;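 note: 0% = vehicle and 100% = reference compound; higher means more ethidium bromide displaced from hairpin DNA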
PABP polyA inh = blocks human PABP binding to poly(A) RNA; P11940; fluorescence polarization; inhibition, % at 35 µM; 290,000 tested, 1% active; AID 2014;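 note: calls also rest on retests at 20 µM and on dose response follow-up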
eIF4H FP inh = inhibitors of RNA binding by human eIF4H; Q15056; eIF4H fluorescence polarization binding assay; inhibition, % at 35 µM; 290,000 tested, 0.94% active; AID 2012;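 note: calls also rest on retests at 20 µM and on dose response follow-up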
core dimer inh = HCV core protein dimerization inhibition. inhibition, % at 5 µM. TR-FRET GST/Flag-core106 dimerization, 1536-well. 300,000 tested, 0.33% active;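 active = inhibition above the mean of all tested compounds plus 3 SD, set per screening campaign, cut at about 45% in these data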
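Assay system: GST-tagged and Flag-tagged HCV core protein residues 1-106 / Times: compound-protein-antibody incubation 4 h at 22.5 °C / Signal: time-resolved FRET, ex 340 nm, em 617 and 671 nm / Evaluation: % inhibition based on acceptor/donor emission ratio / Benchmarks: wells lacking GST-core106 and wells with excess unlabelled core106 / Repeats: singlicate, one well per compound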
An asterisk follows results filed as active; ? = inconclusive; . = not tested or not shown. Unless noted, the rule behind the calls is not given here.

SMILES | MLLE-PAM2 inh | HCV NS3 hel inh | DNA FID counter | PABP polyA inh | eIF4H FP inh | core dimer inh
CC(C)(C)c1ccc(C(=O)NC(=S)NCc2ccco2)cc1 | 16 | 15 | -17 | 14 | 3 | 0
Cn1c(=O)c2c(-c3ccccc3)n(-c3ccc(N)cc3)cc2n(C)c1=O | 57* | . | . | . | . | .
O=[N+]([O-])c1cccc(C(=S)N2CCN(c3ccccc3)CC2)c1 | 63* | -1 | 4 | 6 | 9 | 2
O=C(NNC(=O)c1cccc(-n2cccc2)c1)c1ccc(F)cc1 | -1 | . | . | . | . | 52*
NS(=O)(=O)c1ccc(CCNC(=O)CCS(=O)(=O)c2ccc(Br)cc2)cc1 | 3 | 8 | -6 | 32 | 90* | .
Cc1cc(C)c(S(=O)(=O)c2ccccc2C)c(OCCN(C)C)n1 | 7 | -10 | 3 | -4 | -8 | -2
COc1ccc(NC(=O)Nc2cc(C)cc(C)c2)cn1 | 66* | -3 | -3 | 37 | 50 | 1
c1ccc(-n2ncc3c2ncn2nc(-c4ccco4)nc32)cc1 | 15 | 3 | -4 | 10 | 50* | 52*
CSc1ncccc1C(=O)N1CCCC(N2CCN(c3ccccc3C)CC2)C1 (centres undefined) | 12 | . | . | . | . | .
N#Cc1c(NC(=O)CSc2nnc(-c3ccco3)n2-c2ccccc2)sc2c1CCC2 | -13 | 10 | -12 | 8 | 49 | 64*
CCN(Cc1cc2ccc(C)cc2[nH]c1=O)C(=O)c1cccnc1 | . | 9 | -11 | 59* | 84* | .
COc1ccc(OC)c(/C=C2\SC(=S)N(NS(=O)(=O)c3ccc(C)cc3)C2=O)c1 | -42 | -5 | -17 | -4 | -4 | 9
CC(=Cc1ccccc1)C=C1SC(=S)N(CCCC(=O)Nc2ccc(C(=O)O)c(O)c2)C1=O | -3 | . | . | . | . | .
C=CCn1c(SCC(=O)N2CCC(C)CC2)nc2c([nH]c3ccccc32)c1=O | -8 | . | . | . | . | .
COc1ccc(C(=O)Nc2ccc3nc4n(c(=O)c3c2)CCCC4)cc1[N+](=O)[O-] | . | -10 | -5 | 86* | -2 | -2
COc1ccc(C2=CC(c3ccc(F)cc3)n3nnnc3N2)cc1 (centres undefined) | 46* | -4 | -6 | -9 | 0 | -5
C/C(CC(=O)Nc1ccc(N(C)C)cc1)=N\NC(=O)c1ccccc1O | -12 | 18 | -18 | 8 | 8 | 3
Clc1ccccc1Nc1nc(NCC2CC2)nc2ccsc12 | 19 | . | . | . | . | .
O=C(Cc1ccc(Cl)cc1)Nc1cccnc1Cl | -22 | . | . | . | . | .
CCOc1ccc(S(=O)(=O)N2CCC(C(=O)Nc3ccccc3N3CCCC3)CC2)cc1 | 5 | . | . | . | . | .
Cc1ccc(/C=N/NC(=O)C(O)c2ccccc2)o1 (centres undefined) | 11 | -5 | -13 | 1 | 3 | -4
CCOC(=O)C1CCN(S(=O)(=O)c2cc3c(cc2C)NC(=O)CO3)CC1 | 4 | -8 | -18 | 2 | -7 | -4
Cc1ccc(C(O)c2ncc(-c3ccccc3C(F)(F)F)[nH]2)cc1F (centres undefined) | -4 | . | . | . | . | .
Cc1n[nH]c(=S)n(NC(=O)/C=C/C(=O)Nn2c(=S)[nH]nc(C)c2=O)c1=O | 10 | 2 | 1 | 86* | 92* | .
Oc1ccc(N=Nc2cccc(Cl)c2)cc1C=Nc1ccc(N2CCOCC2)cc1 | -4 | 19 | 6 | -1 | 8 | .
SMILES | MLLE-PAM2 inh | HCV NS3 hel inh | DNA FID counter | PABP polyA inh | eIF4H FP inh | core dimer inh
COc1cc(NC(=O)c2ccc3c(=O)n(Cc4ccco4)c(=S)[nH]c3c2)cc(OC)c1OC | -50 | 2 | -7 | 38 | 64* | 17
CCC[n+]1c2ccccc2cc2ccccc21 | -79 | 19 | 38* | 67* | 0 | -8
CSc1nc2nc3c(cn2n1)C(=O)CC(c1ccccc1)C3 (centres undefined) | 3 | 32 | -8 | 61* | 48* | 3
CC(Nc1cccc2ccccc12)C(=O)N/N=C/c1ccc([N+](=O)[O-])cc1 (centres undefined) | -2 | -13 | 0 | 7 | 3 | -1
Cc1ccc(-c2ccc(OCC(=O)N3CCOCC3)cc2)cc1 | -6 | 2 | -23 | -4 | -9 | 11
COc1ccc(CCn2c(=N)c(C(=O)NCCN3CCOCC3)cc3c(=O)n4ccccc4nc32)cc1OC | -16 | 6 | 44* | -5 | -18 | 3
Cn1c(CCC(=O)O)nc2cc(S(=O)(=O)N3CCCCC3)ccc21 | 39* | . | . | . | . | .
CC(C(=O)N1CCc2ccccc21)n1cnc2c1c(=O)n(C)c(=O)n2C (centres undefined) | 11 | . | . | . | . | .
Cc1nc2cc(C)c(C)cc2s1 | 5 | 3 | -2 | 1 | 10 | -1
CCCCCCCCNC(=O)c1cccnc1SCC(=O)Nc1ccc(OC)cc1OC | -5 | 2 | -9 | 6.4* | 64* | 6
Cc1[nH]c2ccccc2c1CCNC(=O)c1ccc2c(c1[N+](=O)[O-])C(=O)c1ccccc1C2=O | -17 | 31 | 15 | 20 | 4 | 39
Nc1[nH]c(=O)[nH]c(=O)c1N=Cc1ccccc1 | 68* | . | . | . | . | .
Cc1oc2c(cc(NS(=O)(=O)c3ccc(C(C)C)cc3)c3ccccc32)c1C(=O)O | 126 | -8 | -25 | 64* | 66* | 22
COc1ccccc1N1CCN(C(=O)C(C)CS(=O)(=O)c2ccc3c(c2)NC(=O)CS3)CC1 (centres undefined) | -9 | 6 | -58 | 16 | 56* | -283
COC(=O)CCC(=O)OC1(C)C(=O)C=C2C=C3CCCN3C=C2C1=O (centres undefined) | -7 | . | . | 60* | 107* | 5
COC1OC(O)C(NC(=O)C(F)(F)F)CC1O (centres undefined) | 3 | . | . | . | . | .
CC(C)(O)CCCC(C)(O)c1ccc(C(=O)O)cc1O (centres undefined) | 14 | . | . | 49 | 84* | -1
OC(c1cccc(Cl)c1)c1nc(-c2ccoc2)cs1 (centres undefined) | 2 | . | . | . | . | .
O=C1c2ccccc2C(=O)c2c(NCCCN(CCO)CCO)cccc21 | 6 | 4 | 89* | -21 | 14 | .
COc1ccc(S(=O)(=O)NCc2ccccn2)cc1C | 7 | . | . | . | . | .
CCOC(=O)c1c(NC(=O)C2C3CCC(O3)C2C(=O)O)sc2c1CCCC2 (centres undefined) | 4 | 13 | -45 | -5 | 14 | 7
Cc1cc2cc(CNC(=O)c3cccc([N+](=O)[O-])c3)ccc2[nH]1 | 45* | -2 | -4 | 22 | 5 | 2
Cc1cccnc1NC(=O)CNC(=O)C1CCCCC1 | -10 | . | . | . | . | .
Cc1cc(C)n2nc(C(=O)OCC(=O)c3ccccc3Cl)nc2n1 | 2 | . | . | . | . | .
